Bioassay records from PubChem BioAssay.
This is a sample that favours compounds with a hit; in the whole collection about 3.5% have one here.
MrgX1 agonist = human MrgX1 receptor agonism, primary screen; Q96LB2; MrgX1-HEK293 cells, Fluo-4 calcium fluorescence, agonist mode; active compounds read high; B-score at 10 µM; 310,000 compounds, 0.44% hits;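 active = calcium response B-score plate-corrected fluorescence ratio at least 3 library SD, with starting fluorescence B-score inside 5 SD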
Target sequence (Q96LB2 whole entry, looked up): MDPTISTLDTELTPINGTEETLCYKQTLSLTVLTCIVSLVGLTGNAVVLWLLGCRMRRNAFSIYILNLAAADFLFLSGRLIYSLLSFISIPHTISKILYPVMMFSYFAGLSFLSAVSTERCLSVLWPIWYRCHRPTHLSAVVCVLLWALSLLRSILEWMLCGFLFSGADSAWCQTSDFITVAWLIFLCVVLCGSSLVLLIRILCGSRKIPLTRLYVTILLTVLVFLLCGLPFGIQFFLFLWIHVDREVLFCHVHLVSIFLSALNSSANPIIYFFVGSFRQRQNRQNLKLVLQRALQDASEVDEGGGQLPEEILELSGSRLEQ
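System: HEK293 cells stably expressing human MrgX1 receptor; Dosing: test compound in the initial addition of three; Schedule: overnight plating, then 30 min 37 °C plus 30 min room-temperature dye loading; Detection: kinetic calcium dye fluorescence, Fluo-4 NW; Controls: per-plate positive and negative controls for Z′ factor.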
RGS4 pot = potentiators or activators of RGS4 | HEK293 M3R/inducible RGS4, carbachol calcium flux Fluo4; active compounds read low | B-score at 10 µM | AID 463111 | 310,000 compounds, 0.92% hits;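 active = B-score of the integrated calcium signal more than 4 SD below the library mean, with starting fluorescence not abnormally high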;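 also: negative B-score means reduced calcium response which marks RGS4 activation or potentiation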
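test system = M3R-expressing HEK293 line, RGS4 induced by doxycycline | probe or stimulus = carbachol at ECmax as muscarinic agonist stimulus | timing = dye loading 30 min 37 °C, buffer rest 30 min RT | signal = calcium dye Fluo4 fluorescence | evaluation = B score from integrated fluorescence ratio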
MrgX1 allo act = allosterically activates human MrgX1 receptor signaling. MrgX1-HEK293, Fluo-4 calcium flux, FDSS; active compounds read high. B-score at 10 µM. 310,000 compounds, 0.63% hits;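 active = plate-corrected calcium response at least 3 library SD above typical, normal starting fluorescence, not activating the receptor alone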;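 also: compound read alongside a low EC10 to EC30 dose of BAM8-22 agonist; peak minus trough fluorescence over baseline measured at the second addition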
RGS4 inh = inhibitors of human RGS4; B-score at 10 µM; AID 463165; HEK293 M3R/RGS4 inducible, Fluo-4 calcium flux; active compounds read high; triggered by carbachol at its EC20; P49798; 310,000 compounds, 0.45% hits;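 active = B-score, a plate-corrected calcium signal, over three deviations above library mean, with baseline fluorescence within five deviations of library mean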;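 also: RGS4 expression induced by doxycycline in cells with stable M3 receptor; B-score is computed from the integrated fluorescence ratio over baseline after carbachol; higher B-score means a larger calcium signal and so more RGS4 inhibition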
Target sequence (P49798 whole entry, looked up): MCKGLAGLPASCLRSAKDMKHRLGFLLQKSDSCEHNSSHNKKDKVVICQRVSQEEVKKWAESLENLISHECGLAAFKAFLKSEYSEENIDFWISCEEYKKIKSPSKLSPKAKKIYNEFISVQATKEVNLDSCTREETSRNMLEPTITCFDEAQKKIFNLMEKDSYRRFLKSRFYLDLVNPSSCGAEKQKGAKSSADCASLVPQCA
MrgX1 antag = blocks BAM8-22 activation of human MrgX1 receptor; Q96LB2; MRGX1-HEK293 calcium flux, Fluo-4, BAM8-22 antagonism; active compounds read low; B-score at 10 µM; AID 588676; 310,000 compounds, 1.3% hits;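 active = calcium-response B-score plate-corrected more than 3 library SD below zero, starting fluorescence within 5 deviations, no agonist response on first addition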;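 also: peak minus trough fluorescence over baseline after final BAM8-22 challenge near maximal dose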
RGS4 inh valid = validation of RGS4 inhibitors; calcium response, % at 10 µM; shares compounds with RGS4 inh; AID 492999; 1,700 compounds, 65% hits; HEK293 M3R/RGS4, carbachol calcium Fluo-4 fluorescence; carbachol added at its EC20; 0 = buffer wells, 100 = carbachol control;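 active = duplicate-averaged calcium response above the buffer-only control mean plus 5 SD of those controls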;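 also: integrated fluorescence ratio F max minus min over baseline F0; higher response in RGS4-induced cells means RGS4 inhibition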
RGS4 uninduced = non-induced cell nonspecific activity of RGS4 inhibitors; shares compounds with RGS4 inh; activity (percent), % at 10 µM; HEK293 M3R non-induced, carbachol calcium Fluo-4; submaximal (EC20) carbachol stimulus; buffer wells 0%, carbachol control wells 100%; 1,900 compounds, 20% hits; call rule not given here;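 also: RGS4 induction absent so cells express M3R without RGS4; higher means more calcium signal and flags a non-specific hit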
RGS4 inh ctr2 = second counter-screen for RGS4 inhibitors: non-induced cells without carbachol. HEK293 M3R/RGS4 non-induced, Fluo-4 calcium, no carbachol; normalised: buffer wells 0%, carbachol wells 100%. 1,900 compounds, 22% hits. shares compounds with RGS4 inh. calcium response (agonist-mode artifact), % at 10 µM;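 active = duplicate-averaged calcium rise in uninduced cells above buffer wells' mean plus 5 SD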
* = called active by the depositor; i = inactive; / = not tested or not shown.

SMILES | MrgX1 agonist | RGS4 pot | MrgX1 allo act | RGS4 inh | MrgX1 antag | RGS4 inh valid | RGS4 uninduced | RGS4 inh ctr2
Oc1ccc(C[C@H]2CNCCN2CCC23CC4CC(CC(C4)C2)C3)cc1 | i | i | i | i | i | / | i | i
CC(Oc1ccc(Br)cc1)C(=O)Nc1cc(S(=O)(=O)N2CCOCC2)ccc1N1CCCC1 (centres undefined) | i | i | i | i | i | / | / | /
CCCCC1=CC2=C(c3ccco3)C(=O)C(C)(OC(=O)c3ccc(OC)cc3)C(=O)C2=CN1CCOC (centres undefined) | i | i | i | 4.91* | i | 22.0%* | 33.5%* | i
O=C(CSC1=NS(=O)(=O)c2ccccc2N1)Nc1ccccc1F | i | i | i | i | i | / | / | /
O=S1(=O)CCC(N=Cc2ccc(-c3ccc(Cl)cc3)o2)C1 (centres undefined) | i | i | i | 5.68* | i | 7.5%* | i | i
Nc1nc(Nc2cccc(F)c2)nc(NCc2ccco2)c1[N+](=O)[O-] | i | i | i | i | i | i | i | i
O=c1ccc2ccc(OCc3ccccc3)cc2o1 | i | i | i | i | i | / | / | /
COc1cccc(NS(=O)(=O)c2ccc(-n3cccn3)cc2)c1 | i | i | i | i | i | / | / | /
Cc1cccc(Nc2nc(N)c([N+](=O)[O-])c(NCc3ccco3)n2)c1 | i | i | i | i | i | i | i | i
CC(=O)Nc1ccc(-c2ccc(NC(C)=O)cc2)cc1 | i | i | i | i | i | / | / | /
COC(=O)c1cc(=O)n(-c2ccccc2)c(=Nc2ccccc2)s1 | i | i | i | 8.05* | i | 19.0%* | i | i
Cc1ccc(S(=O)(=O)CC(=O)Nc2nc(-c3ccccc3)cs2)cc1 | i | i | i | i | i | / | / | /
O=C1NN(c2ccccc2)C(=O)/C1=C\c1ccc2c(c1)OCO2 | i | i | i | 7.68* | i | i | i | i
CSc1cccc(NC(=O)c2nnn(CC(=O)Nc3cc(C)cc(C)c3)c2N)c1 | i | i | i | i | i | / | / | /
CC(C)c1c(C(=O)N/N=C/c2ccccc2OCc2c(F)cccc2Cl)nnn1-c1nonc1N | i | i | i | i | i | / | / | /
O=C(Nc1cccc2cccnc12)c1ccc(Cl)cc1 | i | i | i | i | i | / | / | /
Cc1cc(-c2csc(Nc3ccccn3)n2)ccc1F | i | i | i | 5.41* | i | 16.5%* | i | i
Cc1ccc(-c2csc(NC(=O)C3=COCCO3)n2)cc1 | i | i | i | i | i | i | i | i
O=C1Nc2ccccc2C1=Nc1cccc(Cl)c1 | 50.6* | i | i | 41.3* | i | 28.0%* | 54.5%* | 16.0%*
CCOC(=O)[C@@H]1[C@H]2COc3ccc(Br)cc3[C@@H]2N2C(=O)N(c3cccc(Cl)c3)C(=O)[C@]12C | i | i | i | i | i | i | i | i
NC(=O)C1CCN(C(=O)c2ccc3c(=O)n(Cc4ccco4)c(SCc4ccc([N+](=O)[O-])cc4)nc3c2)CC1 | i | i | i | i | i | / | / | /
Cc1ccccc1N(CC(=O)NCc1ccco1)C(=O)CNS(=O)(=O)c1ccc(F)cc1 | i | i | i | i | i | i | i | i
CC(C)n1c(O)c(N=NC(=O)Cn2ccc(C(F)(F)F)n2)c2ccccc21 | i | i | i | i | i | / | / | /
Oc1ccc(-c2csc(Nc3ccccn3)n2)cc1 | i | i | i | i | i | i | i | i
O=C(O)c1ccccc1N/N=C/C1=C(N2CCOCC2)C(=C\c2ccccc2)/CC1 | 38.8* | i | i | 8.25* | i | 30.5%* | i | 139.5%*
SMILES | MrgX1 agonist | RGS4 pot | MrgX1 allo act | RGS4 inh | MrgX1 antag | RGS4 inh valid | RGS4 uninduced | RGS4 inh ctr2
COc1ccc(S(=O)(=O)NC(C)C(=O)NCc2ccccn2)cc1OC (centres undefined) | i | i | i | i | i | / | / | /
COc1ccc(C2=Nn3c(nnc3-c3cccnc3)SC2)cc1OC | i | i | i | i | i | i | i | i
COCCNC(=S)N(CCc1c(C)[nH]c2ccc(F)cc12)Cc1cccs1 | i | i | i | i | i | i | i | i
O=C(c1ccco1)N1CCCN(Cc2cn[nH]c2-c2ccc(-c3ccccc3)cc2)CC1 | i | i | i | 4.94* | i | 10.5%* | i | i
CCn1nc(NS(=O)(=O)c2ccc(F)cc2)c2cc3cccc(C)c3nc21 | i | i | i | i | i | i | i | i
O=C(COC(=O)C1CCN(c2ccc(C(F)(F)F)cn2)CC1)c1ccc(F)cc1 | i | i | i | i | i | / | / | /
Cc1cccc(NC(=O)Nc2c(C)n(C)n(-c3ccccc3)c2=O)c1C | i | i | i | i | i | / | / | /
O=C(NCCCN1CCCCCC1)c1ccc2c(Cl)c3c(nc2c1)CCCC3 | i | i | i | i | i | / | / | /
Cc1ccc2[nH]c3c(c2c1)CN(C(=O)CN1c2ccc(F)cc2CCC1C)CC3 (centres undefined) | i | i | i | 8.97* | i | 23.0%* | i | i
COc1ccc(C)cc1NC(=O)C(=O)NCc1ccncc1 | i | i | i | i | i | i | i | i
COc1ccc(CCNC(=O)CC2SC(=NCCc3ccccc3)NC2=O)cc1OC (centres undefined) | i | i | i | i | i | / | / | /
CCNc1nc(Oc2c(Cl)cccc2Cl)cc(C(F)(F)F)n1 | i | i | i | i | i | / | / | /
Cc1ccc(CNC(=O)CN(C)S(=O)(=O)c2cccs2)cc1 | i | i | i | i | i | / | / | /
